Data from ChEMBL document CHEMBL1142133 (2007).

Experiments:
Type in all cases: functional
Cryptococcus neoformans [1] = test: Antifungal activity against flucytosine-resistant Cryptococcus neoformans 18476 at 64 ug/ml after 72 hrs by time-kill method
Procedure, shortened: (§1)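 Time-kill assay run as in the authors' earlier method. […] Read-out was log10 CFU/ml after 72 h incubation, compared with a drug-free control.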

Cryptococcus neoformans [2] = test: Antifungal activity against flucytosine-resistant Cryptococcus neoformans 550 at 64 ug/ml after 72 hrs by time-kill method; procedure, shortened: as §1
Cryptococcus neoformans [3] = test: Antifungal activity against flucytosine-resistant Cryptococcus neoformans 98.0673 at 64 ug/ml after 72 hrs by time-kill method; procedure, shortened: as §1
Cryptococcus neoformans [4] = test: Antifungal activity against flucytosine-resistant Cryptococcus neoformans 99.1026 at 64 ug/ml after 72 hrs by time-kill method
Procedure, shortened: (§2)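 Time-kill assay on flucytosine-resistant isolates. […] Viable counts were taken as log10 CFU per ml after 72 h of incubation.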

Cryptococcus neoformans [5] = test: Antifungal activity against flucytosine-resistant Cryptococcus neoformans 98.1121 at 64 ug/ml after 72 hrs by time-kill method; procedure, shortened: as §2
Cryptococcus neoformans [6] = test: Antifungal activity against flucytosine-resistant Cryptococcus neoformans 276 at 64 ug/ml after 72 hrs by time-kill method; procedure, shortened: as §1
Cryptococcus neoformans [7] = test: Antifungal activity against flucytosine-resistant Cryptococcus neoformans 280 at 64 ug/ml after 72 hrs by time-kill method; procedure, shortened: as §1
Cryptococcus neoformans [8] = test: Antifungal activity against flucytosine-resistant Cryptococcus neoformans 533 at 64 ug/ml after 72 hrs by time-kill method; procedure, shortened: as §1
Cryptococcus neoformans [9] = test: Antifungal activity against flucytosine-resistant Cryptococcus neoformans 550 by checkerboard method
Cryptococcus neoformans [10] = test: Antifungal activity against flucytosine-resistant Cryptococcus neoformans 98.0673 by checkerboard method
Cryptococcus neoformans [11] = test: Antifungal activity against flucytosine-resistant Cryptococcus neoformans 99.1026 by checkerboard method
Cryptococcus neoformans [12] = test: Antifungal activity against flucytosine-resistant Cryptococcus neoformans 98.1121 by checkerboard method
Cryptococcus neoformans [13] = test: Antifungal activity against flucytosine-resistant Cryptococcus neoformans 276 by checkerboard method
Cryptococcus neoformans [14] = test: Antifungal activity against flucytosine-resistant Cryptococcus neoformans 280 by checkerboard method
Cryptococcus neoformans [15] = test: Antifungal activity against flucytosine-resistant Cryptococcus neoformans 533 by checkerboard method
Cryptococcus neoformans [16] = test: Antifungal activity against flucytosine-resistant Cryptococcus neoformans 98.0176 by checkerboard method in presence of amphotericin B
Cryptococcus neoformans [17] = test: Antifungal activity against flucytosine-resistant Cryptococcus neoformans 285 by checkerboard method
Cryptococcus neoformans [18] = test: Antifungal activity against flucytosine-resistant Cryptococcus neoformans 18476 by checkerboard method in presence of amphotericin B
Cryptococcus neoformans [19] = test: Antifungal activity against flucytosine-resistant Cryptococcus neoformans 285 by checkerboard method in presence of amphotericin B
Cryptococcus neoformans [20] = test: Antifungal activity against flucytosine-resistant Cryptococcus neoformans 550 by checkerboard method in presence of amphotericin B
Cryptococcus neoformans [21] = test: Antifungal activity against flucytosine-resistant Cryptococcus neoformans 98.0673 by checkerboard method in presence of amphotericin B
Cryptococcus neoformans [22] = test: Antifungal activity against flucytosine-resistant Cryptococcus neoformans 99.1026 by checkerboard method in presence of amphotericin B
Cryptococcus neoformans [23] = test: Antifungal activity against flucytosine-resistant Cryptococcus neoformans 98.1121 by checkerboard method in presence of amphotericin B
Cryptococcus neoformans [24] = test: Antifungal activity against flucytosine-resistant Cryptococcus neoformans 276 by checkerboard method in presence of amphotericin B
Cryptococcus neoformans [25] = test: Antifungal activity against flucytosine-resistant Cryptococcus neoformans 280 by checkerboard method in presence of amphotericin B
Cryptococcus neoformans [26] = test: Antifungal activity against flucytosine-resistant Cryptococcus neoformans 533 by checkerboard method in presence of amphotericin B
Cryptococcus neoformans [27] = test: Antifungal activity against flucytosine-resistant Cryptococcus neoformans 276 by Etest method in presence of amphotericin B
Cryptococcus neoformans [28] = test: Antifungal activity against flucytosine-resistant Cryptococcus neoformans 98.0176 by checkerboard method
Cryptococcus neoformans [29] = test: Antifungal activity against flucytosine-resistant Cryptococcus neoformans 18476 by checkerboard method
Cryptococcus neoformans [30] = test: Antifungal activity against flucytosine-resistant Cryptococcus neoformans 98.0176 by Etest method in presence of amphotericin B
Cryptococcus neoformans [31] = test: Antifungal activity against flucytosine-resistant Cryptococcus neoformans 18476 by Etest method in presence of amphotericin B
Cryptococcus neoformans [32] = test: Antifungal activity against flucytosine-resistant Cryptococcus neoformans 285 by Etest method in presence of amphotericin B
Cryptococcus neoformans [33] = test: Antifungal activity against flucytosine-resistant Cryptococcus neoformans 550 by Etest method in presence of amphotericin B
Cryptococcus neoformans [34] = test: Antifungal activity against flucytosine-resistant Cryptococcus neoformans 98.0673 by Etest method in presence of amphotericin B
Cryptococcus neoformans [35] = test: Antifungal activity against flucytosine-resistant Cryptococcus neoformans 99.1026 by Etest method in presence of amphotericin B
Cryptococcus neoformans [36] = test: Antifungal activity against flucytosine-resistant Cryptococcus neoformans 98.1121 by Etest method in presence of amphotericin B
Cryptococcus neoformans [37] = test: Antifungal activity against flucytosine-resistant Cryptococcus neoformans 280 by Etest method in presence of amphotericin B
Cryptococcus neoformans [38] = test: Antifungal activity against flucytosine-resistant Cryptococcus neoformans 533 by Etest method in presence of amphotericin B
Cryptococcus neoformans [39] = test: Antifungal activity against flucytosine-resistant Cryptococcus neoformans 98.0176 at 64 ug/ml after 72 hrs by time-kill method; procedure, shortened: as §1

Nc1nc(=O)[nH]cc1F [FLUCYTOSINE]
log10CFU/ml (Cryptococcus neoformans [1]): 7.5
log10CFU/ml (Cryptococcus neoformans [2]): 7.2
log10CFU/ml (Cryptococcus neoformans [3]): 7.4
log10CFU/ml (Cryptococcus neoformans [4]): 7.1
log10CFU/ml (Cryptococcus neoformans [5]): 7.5
log10CFU/ml (Cryptococcus neoformans [6]): 7.3
log10CFU/ml (Cryptococcus neoformans [7]): 7.4
log10CFU/ml (Cryptococcus neoformans [8]): 7.5
MIC (Cryptococcus neoformans [9]): 128 µg/mL
MIC (Cryptococcus neoformans [10]): 64 µg/mL
MIC (Cryptococcus neoformans [11]): 32 µg/mL
MIC (Cryptococcus neoformans [12]): 256 µg/mL
MIC (Cryptococcus neoformans [13]): 256 µg/mL
MIC (Cryptococcus neoformans [14]): 256 µg/mL
MIC (Cryptococcus neoformans [15]): 256 µg/mL
MIC (Cryptococcus neoformans [16]): 0.5 µg/mL
MIC (Cryptococcus neoformans [17]): 32 µg/mL
MIC (Cryptococcus neoformans [18]): 1 µg/mL
MIC (Cryptococcus neoformans [19]): 0.25 µg/mL
MIC (Cryptococcus neoformans [20]): 0.5 µg/mL
MIC (Cryptococcus neoformans [21]): 16 µg/mL
MIC (Cryptococcus neoformans [22]): 1 µg/mL
MIC (Cryptococcus neoformans [23]): 0.25 µg/mL
MIC (Cryptococcus neoformans [24]): 4 µg/mL
MIC (Cryptococcus neoformans [25]): 0.5 µg/mL
MIC (Cryptococcus neoformans [26]): 0.5 µg/mL
MIC (Cryptococcus neoformans [27]): > 32 µg/mL
MIC (Cryptococcus neoformans [28]): 64 µg/mL
MIC (Cryptococcus neoformans [29]): 256 µg/mL
MIC (Cryptococcus neoformans [30]): > 32 µg/mL
MIC (Cryptococcus neoformans [31]): > 32 µg/mL
MIC (Cryptococcus neoformans [32]): > 32 µg/mL
MIC (Cryptococcus neoformans [33]): > 32 µg/mL
MIC (Cryptococcus neoformans [34]): > 32 µg/mL
MIC (Cryptococcus neoformans [35]): > 32 µg/mL
MIC (Cryptococcus neoformans [36]): > 32 µg/mL
MIC (Cryptococcus neoformans [37]): > 32 µg/mL
MIC (Cryptococcus neoformans [38]): > 32 µg/mL
log10CFU/ml (Cryptococcus neoformans [39]): 7.4
